Article PMC6088348 (ACS Medicinal Chemistry Letters, 2018)

What was measured:
[1] = tested on: tryptase activity in HMC1 cell lysates; assay: Inhibition of cellular tryptase activity assessed in HMC1 cell lysates; assay type: cell-based, human; details: read-out: IC50 in HMC1 cellular lysates; lysates of inhibitor-treated HMC1 cells
How it was run: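 Tryptase activity measured in lysates of cultured HMC1 human mast cells. IC50 with SEM from nonlinear regression, Hill slope unconstrained.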

[2] = Stability of the linker moiety in aqueous buffers and plasma; assay type: physicochemical; details: relative to the initial α-hydroxyacetonyl ether

| Compound | IC50 [1] [nM] | stability under aqueous conditions [2] |
| --- | --- | --- |
| NCc1cccc(C2CCN(C(=O)c3cccc(OCC(=O)C4(O)CCC4)c3)CC2)c1 [Compound 1a] | 454 | improved stability |
| NCc1cccc(C2CCN(C(=O)c3cccc(OCC(O)C4(O)CCC4)c3)CC2)c1 (stereo not shown) [Compound 1b] | 8400 |  |
| NCc1cccc(C2CCN(C(=O)c3cccc(NC(=O)C(=O)C4(O)CCC4)c3)CC2)c1 [Compound 2a] | 314 | improved stability |

The remaining lines, values ahead:

| IC50 [1] [nM] | stability under aqueous conditions [2] | Compound |
| --- | --- | --- |
| 113 |  | CC(C)(O)C(=O)C(=O)Nc1cccc(C(=O)N2CCC(c3cccc(CN)c3)CC2)c1 [Compound 3a] |
| 13300 |  | CC(C)(O)C(O)C(=O)Nc1cccc(C(=O)N2CCC(c3cccc(CN)c3)CC2)c1 (stereo not shown) [Compound 3b] |
